Data taken from the M2OR odorant receptor database.

Experiments:
Details in all cases: stereoisomer not certain
[1] = target: T1, OR1D2 (Homo sapiens) (UniProt P34982)
T1 sequence (whole entry): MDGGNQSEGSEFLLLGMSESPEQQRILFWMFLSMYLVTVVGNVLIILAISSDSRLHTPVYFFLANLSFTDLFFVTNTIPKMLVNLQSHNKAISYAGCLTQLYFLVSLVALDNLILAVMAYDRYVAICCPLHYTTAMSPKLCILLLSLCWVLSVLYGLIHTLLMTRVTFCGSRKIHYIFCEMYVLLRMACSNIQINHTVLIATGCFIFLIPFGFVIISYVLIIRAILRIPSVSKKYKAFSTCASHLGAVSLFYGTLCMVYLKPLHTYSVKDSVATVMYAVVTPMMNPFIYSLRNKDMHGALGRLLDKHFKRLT
How it was run: (§1)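 Whether a receptor–molecule pair is responsive (active) rests on the original authors' judgment that its measured signal was statistically different from baseline. Pairs without that judgment are non-responsive (inactive). Sources used varied assay methods, commonly transient luciferase assays in mammalian cell lines.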

[2] = tested on: T2, OR1B1
T2 sequence (whole entry): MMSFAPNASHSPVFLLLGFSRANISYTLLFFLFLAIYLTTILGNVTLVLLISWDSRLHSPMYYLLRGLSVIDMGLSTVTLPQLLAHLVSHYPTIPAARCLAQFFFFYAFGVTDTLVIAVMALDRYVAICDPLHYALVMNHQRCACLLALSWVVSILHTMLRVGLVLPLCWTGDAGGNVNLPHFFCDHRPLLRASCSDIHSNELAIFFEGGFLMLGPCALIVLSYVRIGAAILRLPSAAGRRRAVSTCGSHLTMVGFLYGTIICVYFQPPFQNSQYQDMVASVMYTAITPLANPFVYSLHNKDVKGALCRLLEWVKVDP
How it was run: as §1

[3] = target: T3, OR1C1 (Homo sapiens) (UniProt Q15619)
T3 sequence (whole entry): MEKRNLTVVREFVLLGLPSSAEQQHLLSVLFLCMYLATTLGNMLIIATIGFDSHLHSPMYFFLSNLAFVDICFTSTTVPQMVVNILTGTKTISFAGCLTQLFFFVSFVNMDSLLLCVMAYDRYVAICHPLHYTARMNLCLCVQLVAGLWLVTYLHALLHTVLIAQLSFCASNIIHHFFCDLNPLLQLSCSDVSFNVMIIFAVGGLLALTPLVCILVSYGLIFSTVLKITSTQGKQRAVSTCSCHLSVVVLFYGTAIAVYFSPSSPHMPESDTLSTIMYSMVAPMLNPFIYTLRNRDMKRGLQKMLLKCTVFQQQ
How it was run: as §1

[4] = tested on: OR1D2
Chain of OR1D2 (as listed by the source): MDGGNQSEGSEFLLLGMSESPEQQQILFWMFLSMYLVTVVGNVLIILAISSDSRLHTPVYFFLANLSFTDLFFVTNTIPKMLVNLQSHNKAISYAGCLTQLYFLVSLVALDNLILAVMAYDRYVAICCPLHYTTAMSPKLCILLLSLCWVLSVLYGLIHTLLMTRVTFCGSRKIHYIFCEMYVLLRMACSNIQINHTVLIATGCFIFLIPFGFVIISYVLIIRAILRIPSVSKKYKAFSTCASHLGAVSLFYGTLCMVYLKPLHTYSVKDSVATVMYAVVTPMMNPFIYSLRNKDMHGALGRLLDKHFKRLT
How it was run: as §1

[5] = tested on: OR1A2 S155N
Chain of OR1A2 S155N (as listed by the source, stated change not applied): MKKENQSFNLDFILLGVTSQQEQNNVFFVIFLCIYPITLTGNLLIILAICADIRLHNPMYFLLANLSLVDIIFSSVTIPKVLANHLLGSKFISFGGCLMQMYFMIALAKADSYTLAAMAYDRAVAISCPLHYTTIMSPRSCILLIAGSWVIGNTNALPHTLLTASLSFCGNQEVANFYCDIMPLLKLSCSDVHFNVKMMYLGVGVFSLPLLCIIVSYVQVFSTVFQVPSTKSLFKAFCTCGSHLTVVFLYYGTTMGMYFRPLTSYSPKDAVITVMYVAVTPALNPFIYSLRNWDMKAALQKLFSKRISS
How it was run: as §1

[6] = tested on: OR1A2 T154A S155N
How it was run: as §1

[7] = tested on: OR1A2 T154A
Chain of OR1A2 T154A (as listed by the source, stated change not applied): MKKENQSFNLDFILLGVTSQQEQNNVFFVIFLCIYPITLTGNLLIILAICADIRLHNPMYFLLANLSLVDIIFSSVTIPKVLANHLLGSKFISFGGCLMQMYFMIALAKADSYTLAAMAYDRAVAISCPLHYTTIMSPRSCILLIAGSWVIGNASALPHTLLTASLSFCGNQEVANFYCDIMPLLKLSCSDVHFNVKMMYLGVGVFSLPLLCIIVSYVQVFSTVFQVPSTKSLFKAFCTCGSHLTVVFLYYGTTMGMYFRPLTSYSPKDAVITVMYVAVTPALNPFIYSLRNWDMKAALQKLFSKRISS
How it was run: as §1

[8] = tested on: OR1A2 T254V
Chain of OR1A2 T254V (as listed by the source, stated change not applied): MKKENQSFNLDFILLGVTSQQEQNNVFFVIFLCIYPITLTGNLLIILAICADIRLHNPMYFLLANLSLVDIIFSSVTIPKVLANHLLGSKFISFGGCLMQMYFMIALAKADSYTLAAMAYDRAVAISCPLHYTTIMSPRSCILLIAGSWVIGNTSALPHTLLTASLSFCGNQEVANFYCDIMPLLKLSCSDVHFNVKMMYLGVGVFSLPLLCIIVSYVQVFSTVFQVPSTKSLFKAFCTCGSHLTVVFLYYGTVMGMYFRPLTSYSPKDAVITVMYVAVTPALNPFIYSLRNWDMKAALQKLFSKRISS
How it was run: as §1

[9] = tested on: OR1A2 V205I
Chain of OR1A2 V205I (as listed by the source, stated change not applied): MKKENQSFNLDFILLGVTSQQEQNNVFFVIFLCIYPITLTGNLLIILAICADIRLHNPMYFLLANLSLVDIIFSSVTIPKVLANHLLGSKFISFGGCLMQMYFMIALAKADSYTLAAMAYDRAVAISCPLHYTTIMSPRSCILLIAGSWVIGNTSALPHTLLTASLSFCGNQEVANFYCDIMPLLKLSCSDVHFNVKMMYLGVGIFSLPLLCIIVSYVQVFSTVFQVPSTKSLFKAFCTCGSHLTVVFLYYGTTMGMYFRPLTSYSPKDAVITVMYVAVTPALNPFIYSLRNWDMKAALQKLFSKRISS
How it was run: as §1

[10] = tested on: OR1A2 V277T
Chain of OR1A2 V277T (as listed by the source, stated change not applied): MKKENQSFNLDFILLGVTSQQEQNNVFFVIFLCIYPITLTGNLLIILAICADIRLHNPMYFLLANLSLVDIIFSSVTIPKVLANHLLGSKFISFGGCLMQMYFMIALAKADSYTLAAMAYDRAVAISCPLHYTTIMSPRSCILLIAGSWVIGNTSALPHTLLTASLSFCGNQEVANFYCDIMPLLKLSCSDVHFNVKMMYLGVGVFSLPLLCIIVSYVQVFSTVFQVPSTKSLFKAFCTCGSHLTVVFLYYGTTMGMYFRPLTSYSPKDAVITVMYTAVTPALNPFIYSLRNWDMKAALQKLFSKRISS
How it was run: as §1
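Also: active if original authors judged signal statistically different from baseline.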

CC(CCO)c1ccccc1 (configuration not stated)
odorant receptor agonist call [1]: inactive

CC(=O)c1c(C)c([N+](=O)[O-])c(C(C)(C)C)c([N+](=O)[O-])c1C
odorant receptor agonist call [2]: inactive
odorant receptor agonist call [3]: inactive

CCCCCC(=O)C(C)C(C)=O (configuration not stated)
odorant receptor agonist call [2]: inactive
odorant receptor agonist call [3]: inactive
odorant receptor agonist call [1]: inactive

CCC1OC(=O)C(O)=C1C (configuration not stated)
odorant receptor agonist call [2]: inactive
odorant receptor agonist call [3]: inactive
odorant receptor agonist call [1]: inactive

CC(C)c1ccccc1
odorant receptor agonist call [1]: inactive

CCCC(S)CCOC(C)=O (configuration not stated)
odorant receptor agonist call [2]: inactive
odorant receptor agonist call [3]: inactive
odorant receptor agonist call [1]: inactive

O=C(O)CCc1ccccc1
odorant receptor agonist call [1]: inactive

CC(CO)CS (configuration not stated)
odorant receptor agonist call [2]: inactive
odorant receptor agonist call [3]: inactive
odorant receptor agonist call [1]: inactive

Cc1cnc(C)c(C)n1
odorant receptor agonist call [2]: inactive
odorant receptor agonist call [3]: inactive
odorant receptor agonist call [1]: inactive

CC(C)(C)c1ccc(OCC=O)cc1
odorant receptor agonist call [1]: active

O=CCCCCc1ccccc1
odorant receptor agonist call [1]: inactive

CCCCCCC=CCCC=O
odorant receptor agonist call [2]: inactive
odorant receptor agonist call [3]: inactive
odorant receptor agonist call [1]: inactive

CCC(S)C(C)CO (configuration not stated)
odorant receptor agonist call [2]: inactive
odorant receptor agonist call [3]: inactive
odorant receptor agonist call [1]: inactive

CC(C=O)Cc1ccc(C(C)(C)C)cc1 (configuration not stated)
odorant receptor agonist call [1]: inactive
odorant receptor agonist call [4]: inactive

CCC1OC(C)=C(O)C1=O (configuration not stated)
odorant receptor agonist call [2]: inactive
odorant receptor agonist call [3]: inactive
odorant receptor agonist call [1]: inactive

COc1ccc(CC(C)C=O)cc1 (configuration not stated)
odorant receptor agonist call [1]: active

CC1=NC(C)C(C)S1 (configuration not stated)
odorant receptor agonist call [2]: inactive
odorant receptor agonist call [3]: inactive
odorant receptor agonist call [1]: inactive

CCCCC(S)C(C)CO (configuration not stated)
odorant receptor agonist call [2]: inactive
odorant receptor agonist call [3]: inactive
odorant receptor agonist call [1]: inactive

CC(CC=O)c1ccccc1 (configuration not stated)
odorant receptor agonist call [1]: active

CC1CCCCCCCCCCCCC(=O)C1 (configuration not stated)
odorant receptor agonist call [2]: inactive
odorant receptor agonist call [3]: inactive

O=c1ccc2ccccc2o1
odorant receptor agonist call [3]: active

CC=Cc1ccc(OC)cc1
odorant receptor agonist call [1]: inactive

CCc1ccc(CC(C)(C)C=O)cc1
odorant receptor agonist call [1]: active

CC(C)=CCCC(C)CCO (configuration not stated)
odorant receptor agonist call [5]: inactive
odorant receptor agonist call [6]: inactive
odorant receptor agonist call [7]: inactive
odorant receptor agonist call [8]: inactive
odorant receptor agonist call [9]: inactive
odorant receptor agonist call [10]: inactive
